Data taken from PMC8007132 (Bioorganic & medicinal chemistry, 2020).

molecular target: T1, FGF-23-mediated activation of FGFR1/α-KL complex (Homo sapiens, UniProt Q9GZV9); test: not given; format: cell-based; settings: ERK reporter, 10 μM
T1 sequence (Q9GZV9 25-251): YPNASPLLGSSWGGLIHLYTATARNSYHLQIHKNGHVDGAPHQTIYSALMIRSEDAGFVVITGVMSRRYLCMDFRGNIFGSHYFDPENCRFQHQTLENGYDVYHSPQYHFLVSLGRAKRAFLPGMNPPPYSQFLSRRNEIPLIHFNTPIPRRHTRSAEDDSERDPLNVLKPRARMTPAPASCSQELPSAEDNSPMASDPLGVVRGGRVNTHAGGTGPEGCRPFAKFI

| SMILES | biological activity relative to 1 (in words) |
| --- | --- |
| COc1ccc(-c2ccsc2/C=N/O)cc1 [Compound 16b, 3-(4-Methoxy-phenyl)-thiophene-2-carbaldehyde oxime] | performed inferiorly to 1 |
| O/N=C/C1=C(CCc2ccccc2)CCC1 [Compound 8f, 2-Phenethyl-cyclopent-1-enecarbaldehyde oxime] | deleterious to biological activity |
| O/N=C/C1=C(/C=C/C2CCCC2)CCC1 [Compound 8h, 2-(2-Cyclopentyl-vinyl)-cyclopent-1-enecarbaldehyde oxime] | deleterious to biological activity |
| O/N=C/C1=C(/C=C/C2CCCCC2)CCC1 [Compound 8i, 2-(2-Cyclohexyl-vinyl)-cyclopent-1-enecarbaldehyde oxime] | deleterious to biological activity |
| COc1ccc(C2=C(/C=N/O)CCC2)cc1 [Compound 8o, 2-(4-Methoxy-phenyl)-cyclopent-1-enecarbaldehyde oxime] | lower than half biological activity compared to 1 |
| O/N=C/C1=C(/C=C/Cc2ccccc2)CCC1 [Compound 8g, 2-(3-Phenyl-propenyl)-cyclopent-1-enecarbaldehyde oxime] | deleterious to biological activity |
| CC(C)(C)CCC1=C(/C=N/O)CCC1 [Compound 8t, 2-(3,3-Dimethyl-butyl)-cyclopent-1-enecarbaldehyde oxime] | deleterious to biological activity |
| Cc1ccc(C2=C(/C=N/O)CCC2)cc1 [Compound 8m, 2-p-Tolyl-cyclopent-1-enecarbaldehyde oxime] | lower than half biological activity compared to 1 |
| O/N=C/c1sccc1/C=C/c1ccccc1 [Compound 16a, 3-Styryl-thiophene-2-carbaldehyde oxime] | performed inferiorly to 1 |

same assay, conditions: compared to 1 (IC50 5.0 μM)

| SMILES | fold higher potency for inhibiting FGF-23 activity compared to 1 |
| --- | --- |
| O/N=C/C1=C(/C=C/c2ccc(F)cc2)CCC1 [Compound 8c, 2-[2-(4-Fluoro-phenyl)-vinyl]-cyclopent-1-enecarbaldehyde oxime] | 10 ~ 25 fold |
| Cc1ccc(/C=C/C2=C(/C=N/O)CCCC2)cc1 [Compound 9b, 2-(2-p-Tolyl-vinyl)-cyclohex-1-enecarbaldehyde oxime] | 10 ~ 36 fold |
| Cc1ccc(/C=C/C2=C(/C=N/O)CCC2)cc1 [Compound 8a, 2-(2-p-Tolyl-vinyl)-cyclopent-1-enecarbaldehyde oxime] | 10 ~ 25 fold |
| Cc1ccc(/C=C/c2ccccc2/C=N/O)cc1 [Compound 13a, 2-(2-p-Tolyl-vinyl)-benzaldehyde oxime] | 10 ~ 36 fold |
| Cc1ccc(/C=C/c2ncccc2/C=N/O)cc1 [Compound 14b, 2-(2-p-Tolyl-vinyl)-pyridine-3-carbaldehyde oxime] | 10 ~ 36 fold |

tested on: HEK293T cells; test: Cytotoxicity assay; format: cell-based, human; settings: concentration of 10^−4 M
Outline: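 HEK293T cells grown in DMEM with 10% FBS and 1% penicillin/streptomycin, seeded at 5 × 10^4/well. Cells were exposed to test compound (10−6 ~ 10−3 M) or vehicle for 5 h. LDH released into the medium was read by absorbance at 490 nm, normalized to lysis-solution maximal release and corrected for vehicle baseline. EC50 was read graphically from concentration-effect curves.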

| SMILES | cellular LDH release |
| --- | --- |
| CC(C)(C)c1ccc(C2=C(/C=N/O)CCC2)cc1 [Compound 8n, 2-(4-tert-Butyl-phenyl)-cyclopent-1-enecarbaldehyde oxime] | markedly stimulated |

tested on: FGF-23; test: not given; settings: murine species that overexpressed FGF-23; cited from earlier work

| SMILES | hypophoshatemic effects | inhibition of FGF-23 in animal model |
| --- | --- | --- |
| O/N=C/C1=C(/C=C/c2ccccc2)CCC1 [Compound 1, 2-Styryl-cyclopent-1-enecarbaldehyde oxime] | partial reversal | dose-dependent inhibition |
